Consider three molecules from ChEMBL document CHEMBL3608281, “Synthesis and biological evaluation of novel 3,9-substituted β-carboline derivatives as anticancer agents” (Bioorg Med Chem Lett, 2015).

As a reminder, the IC50 is the point on the concentration scale where inhibition reaches its midpoint.

Calls of active or inactive are those of the source. The rule behind the calls is not given here.

The subject of assay [1] is HL-60. Put plainly: Cytotoxicity against human HL60 cells. The class given is functional, cell-based.
Assay [2] deals with COLO 205. Put plainly: Cytotoxicity against human COLO205 cells. The class given is functional, cell-based.
The next assay has as its system MCF7. Put plainly: Cytotoxicity against human MCF7 cells. The class given is functional, cell-based.
A short description of assay [3]: Cytotoxicity against human H460 cells incubated for 48 hrs by MTT assay. Format: functional, cell-based. Conditions: NCI-H460, 48 h. In outline:
(§1)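 Human tumour lines (HL-60 leukemia, Hep3B liver, H460 lung, A498 renal, COLO205 colon, 2774 and SK-OV-3 ovarian) and normal Detroit 551 skin fibroblasts were exposed to a range of concentrations for 48 h. IC50 is the concentration giving 50% proliferation inhibition, as the mean of three independent determinations.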
(Formazan colour is commonly taken as a measure of viable cells.)

The subject of assay [4] is HL-60. Put plainly: Induction of cell cycle arrest in human HL60 cells assessed as accumulation at S phase at 5 uM incubated for 48 hrs by propidium iodide staining based flow cytometry (reference value: 43.72%). The class given is functional. (In general: In flow cytometry, cells or beads pass a laser one at a time.)
Assay [5] concerns HL-60. Put plainly: Induction of apoptosis in human HL60 cells assessed as induction of AIF protein release into cytosol at 5 uM incubated for 24 hrs and 48 hrs by Western blotting method. The class given is functional, cell-based. A general note: Immunoblotting shows a protein as a band on a membrane.
The test system of assay [6] is HL-60. Put plainly: Induction of apoptosis in human HL60 cells assessed as induction of PARP cleavage at 5 uM incubated for 24 hrs and 48 hrs by Western blotting method. The class given is functional, cell-based. In outline:
(§2)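 HL-60 cells were exposed to 5 μM for 24 and 48 h. Lysates were immunoblotted for Fas, DR4, DR5, FasL, TRAIL, Bax, Bcl-2, caspase-9, caspase-3 and PARP (cleavage), with β-actin as loading control.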

Assay [7] in a line: Cytotoxicity against human 2774 cells incubated for 48 hrs by MTT assay. The class given is functional, cell-based. In outline:
as §1

The subject of assay [8] is HL-60. Put plainly: Induction of cell cycle arrest in human HL60 cells assessed as accumulation at subG1 phase at 5 uM incubated for 48 hrs by propidium iodide staining based flow cytometry (reference value: 2.5%). The class given is functional.
The subject of assay [9] is HL-60. Put plainly: Induction of apoptosis in human HL60 cells assessed as induction of endonuclease-G protein release into cytosol at 5 uM incubated for 24 hrs and 48 hrs by Western blotting method. Format: functional, cell-based.
In assay [10] the test system is HL-60. Put plainly: Increase in TRAIL protein expression in human HL60 cells at 5 uM incubated for 24 hrs and 48 hrs by Western blotting method. The class given is functional, cell-based. In outline:
as §2

The test system of assay [11] is HL-60. Put plainly: Induction of apoptosis in human HL60 cells assessed as reduction in Bcl-2 protein level at 5 uM incubated for 24 hrs and 48 hrs by Western blotting method. The class given is functional, cell-based. In outline:
as §2

The test system of assay [12] is HL-60. Put plainly: Induction of cell cycle arrest in human HL60 cells assessed as accumulation at G2/M phase at 10 uM incubated for 48 hrs by propidium iodide staining based flow cytometry (reference value: 16.77%). Format: functional.
Assay [13] has as its system HL-60. Put plainly: Induction of cell cycle arrest in human HL60 cells assessed as accumulation at S phase at 10 uM incubated for 48 hrs by propidium iodide staining based flow cytometry (reference value: 43.72%). The class given is functional.
For assay [14], the system named is HL-60. Put plainly: Induction of apoptosis in human HL60 cells assessed as late apoptotic cells level at 5 uM incubated for 24 hrs by annexin V/propidium iodide staining based flow cytometry (reference value: 0.4%). The class given is functional.
Assay [15] relates to HL-60. Put plainly: Increase in FasL protein expression in human HL60 cells at 5 uM incubated for 24 hrs and 48 hrs by Western blotting method. The class given is functional, cell-based. In outline:
as §2

Assay [16] relates to HL-60. Put plainly: Induction of cell cycle arrest in human HL60 cells assessed as accumulation at S phase at 1 uM incubated for 48 hrs by propidium iodide staining based flow cytometry (reference value: 43.72%). Format: functional.
For assay [17], the system named is HL-60. Put plainly: Induction of cell cycle arrest in human HL60 cells assessed as accumulation at G0/G1 phase at 1 uM incubated for 48 hrs by propidium iodide staining based flow cytometry (reference value: 39.51%). Format: functional.
The subject of assay [18] is HL-60. Put plainly: Induction of apoptosis in human HL60 cells assessed as increase in Bax protein level at 5 uM incubated for 24 hrs and 48 hrs by Western blotting method. The class given is functional, cell-based. In outline:
as §2

The test system of assay [19] is HL-60. Put plainly: Induction of apoptosis in human HL60 cells assessed as upregulation of caspase-3 protein expression at 5 uM incubated for 24 hrs and 48 hrs by Western blotting method. Format: functional, cell-based. In outline:
as §2

The test system of assay [20] is HL-60. Put plainly: Increase in DR5 protein expression in human HL60 cells at 5 uM incubated for 24 hrs and 48 hrs by Western blotting method. The class given is functional, cell-based. In outline:
as §2

Assay [21] has as its system HL-60. Put plainly: Increase in DR4 protein expression in human HL60 cells at 5 uM incubated for 24 hrs and 48 hrs by Western blotting method. The class given is functional, cell-based. In outline: as §2
Assay [22] can be described thus: Cytotoxicity against human Hep3B cells incubated for 48 hrs by MTT assay. The class given is functional, cell-based, Hep 3B2. In outline: as §1
Assay [23] concerns HL-60. Put plainly: Cytotoxicity against human HL60 cells incubated for 48 hrs by MTT assay. The class given is functional, cell-based. Conditions: HL-60, 48 h. In outline:
as §1

For assay [24], the system named is HL-60. Put plainly: Induction of apoptosis in human HL60 cells assessed as early apoptotic cells level at 5 uM incubated for 48 hrs by annexin V/propidium iodide staining based flow cytometry (reference value: 0%). The class given is functional.
For assay [25], the system named is HL-60. Put plainly: Induction of cell cycle arrest in human HL60 cells assessed as accumulation at subG1 phase at 10 uM incubated for 48 hrs by propidium iodide staining based flow cytometry (reference value: 2.5%). The class given is functional.
Assay [26] relates to HL-60. Put plainly: Increase in Fas protein expression in human HL60 cells at 5 uM incubated for 24 hrs and 48 hrs by Western blotting method. Format: functional, cell-based. In outline: as §2
Assay [27] has as its system HL-60. Put plainly: Induction of cell cycle arrest in human HL60 cells assessed as accumulation at subG1 phase at 1 uM incubated for 48 hrs by propidium iodide staining based flow cytometry (reference value: 2.5%). Format: functional.
For assay [28], the system named is HL-60. Put plainly: Induction of cell cycle arrest in human HL60 cells assessed as accumulation at G0/G1 phase at 10 uM incubated for 48 hrs by propidium iodide staining based flow cytometry (reference value: 39.51%). The class given is functional.
The subject of assay [29] is HL-60. Put plainly: Induction of cell morphology changes in human HL60 cells assessed as induction of nuclear shrinkage at 5 uM incubated for 24 hrs by a phase-contrast microscopy. The class given is functional, cell-based. In outline: (§3)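 HL-60 cells were treated at 1, 5 and 10 μM for 24 h and 48 h and examined microscopically for nuclear shrinkage and apoptotic bodies.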

In assay [30] the test system is HL-60. Put plainly: Induction of cell morphology changes in human HL60 cells assessed as induction of appearance apoptotic bodies at 5 uM incubated for 24 hrs by a phase-contrast microscopy. Format: functional, cell-based. In outline: as §3
A further assay deals with Detroit 551. Put plainly: Cytotoxicity against human Detroit 551 cells incubated for 48 hrs by MTT assay. Format: cell-based. Particulars: Detroit 551, 48 h. In outline:
as §1

For assay [31], the system named is HL-60. Put plainly: Induction of cell cycle arrest in human HL60 cells assessed as accumulation at subG1 phase incubated for 48 hrs by propidium iodide staining based flow cytometry. Format: functional.
The subject of assay [32] is HL-60. Put plainly: Induction of apoptosis in human HL60 cells assessed as late apoptotic cells level at 5 uM incubated for 48 hrs by annexin V/propidium iodide staining based flow cytometry (reference value: 0.4%). The class given is functional.
The subject of the next assay is A498. Put plainly: Cytotoxicity against human A498 cells incubated for 48 hrs by MTT assay. Particulars: A498, 48 h. The class given is functional, cell-based.
The subject of assay [33] is HL-60. Put plainly: Induction of apoptosis in human HL60 cells assessed as early apoptotic cells level at 5 uM incubated for 24 hrs by annexin V/propidium iodide staining based flow cytometry (reference value: 0%). The class given is functional.
The subject of assay [34] is HL-60. Put plainly: Induction of apoptosis in human HL60 cells assessed as induction of cytochrome-c protein release into cytosol at 5 uM incubated for 24 hrs and 48 hrs by Western blotting method. The class given is functional, cell-based.
For a further assay, the system named is SK-OV-3. Put plainly: Cytotoxicity against human SKOV3 cells incubated for 48 hrs by MTT assay. Format: functional, cell-based. Particulars: SK-OV-3, 48 h. In outline:
as §1

Assay [35] relates to COLO 205. Put plainly: Cytotoxicity against human COLO205 cells incubated for 48 hrs by MTT assay. The class given is functional, cell-based. Conditions: COLO 205, 48 h. In outline:
as §1

The subject of assay [36] is HL-60. Put plainly: Induction of apoptosis in human HL60 cells assessed as induction of Apaf-1 protein release into cytosol at 5 uM incubated for 24 hrs and 48 hrs by Western blotting method. Format: functional, cell-based.
Assay [37] has as its system HL-60. Put plainly: Induction of apoptosis in human HL60 cells assessed as upregulation of caspase-9 protein expression at 5 uM incubated for 24 hrs and 48 hrs by Western blotting method. The class given is functional, cell-based. In outline:
as §2

Assay [38] relates to HL-60. Put plainly: Induction of cell cycle arrest in human HL60 cells assessed as accumulation at G2/M phase at 5 uM incubated for 48 hrs by propidium iodide staining based flow cytometry (reference value: 16.77%). Format: functional.
The test system of assay [39] is HL-60. Put plainly: Induction of cell cycle arrest in human HL60 cells assessed as accumulation at G0/G1 phase at 5 uM incubated for 48 hrs by propidium iodide staining based flow cytometry (reference value: 39.51%). Format: functional.
Assay [40] relates to HL-60. Put plainly: Induction of cell cycle arrest in human HL60 cells assessed as accumulation at G2/M phase at 1 uM incubated for 48 hrs by propidium iodide staining based flow cytometry (reference value: 16.77%). Format: functional.

Take `COc1cc(Cn2c3ccc(C(C)=O)cc3c3cccnc32)cc(OC)c1OC`: the IC50 came out at 0.03 µM with HL-60 [1] and 0.52 µM in the assay with COLO 205 [2].
In the assay on MCF7, `OCc1ccc2c(c1)c1ccccc1n2Cc1ccc(Cl)nc1` yielded an IC50 of 20 µM.
Consider `COc1ccccc1Cn1c2ccccc2c2cc(C(=O)O)ncc21`, for which the IC50 in assay [3] was 8 µM; in [7], 12.6 µM; in assay [22], 6.7 µM; in the assay with HL-60 [23] it was 4 µM; in the assay on Detroit 551 it was greater than 100 µM; in the assay on A498 it was 7.5 µM. Moreover, the IC50 in the assay with SK-OV-3 is 21.4 µM; with COLO 205 [35], 32.5 µM. Further, the Activity in the assay on HL-60 [4] was 50.19%; in the assay with HL-60 [8], 14.55%; with HL-60 [12], 4.98%; with HL-60 [13] it was 39.4%; with HL-60 [14] it was 27.9%; in the assay with HL-60 [16], 49.22%. In addition, the Activity with HL-60 [17] is 34.67%; in the assay with HL-60 [24], 46.6%; in the assay with HL-60 [25], 17.79%; with HL-60 [27], 9.83%; in the assay on HL-60 [28], 55.62%; with HL-60 [31], “Dose-dependent effect”. Also, the Activity in the assay on HL-60 [32] is recorded as 38.6%; in the assay with HL-60 [33] it was 37.9%; in the assay with HL-60 [38] it was 12.42%; in the assay on HL-60 [39], 37.39%; in the assay with HL-60 [40] it was 16.11%. Also, the result in the assay with HL-60 [5], with HL-60 [6], in the assay with HL-60 [9], in the assay with HL-60 [11], in the assay on HL-60 [18] and in the assay on HL-60 [19] was Active. Also, the outcome in the assay with HL-60 [29], in the assay with HL-60 [30], in the assay on HL-60 [34], in the assay with HL-60 [36] and in the assay on HL-60 [37] was Active. The result in the assay with HL-60 [10], in the assay on HL-60 [15], in the assay with HL-60 [20], with HL-60 [21] and in the assay on HL-60 [26] was inactive.
